The source made the active and inactive calls.
Assays:
Vero = experiment: Cytotoxicity against African green monkey Vero cells assessed as cell viability after 72 hrs by flow cytometric analysis; type: cell-based; details: Chlorocebus sabaeus
Method in brief: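 Vero cells grown in RPMI with 10% inactivated FBS at 37 °C, 5% CO2, seeded at 1 × 10^5 cells/mL, grown 2 days, then exposed to 1–100 μM compound for 72 h. Viability measured by flow cytometry; IC50 by linear regression.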

Trypanosoma cruzi [1] = experiment: Inhibition of Trypanosoma cruzi epimastigotes Fe-SOD at 50 ug/ml by NBT reduction assay
Method in brief: (§1)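 Enzyme from epimastigotes grown without FBS (excreted Fe-SOD), sonicated in STE buffer pH 7.8, centrifuged, supernatant protein by Bradford; human erythrocyte CuZn-SOD for comparison. NBT reduction by superoxide (Beyer–Fridovich): methionine, NBT, Triton X-100, riboflavin, homogenate plus compound; A560 read before and after 10 min UV illumination with stirring. Five separate determinations; Newman–Keuls test against control.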

Mus musculus [2] = experiment: Toxicity in BALB/c mouse liver infected with Trypanosoma cruzi assessed as necrotic cells in portal tracts at 5 mg/kg, ip after 120 days postinfection by Histopathological analysis; type: organism-based; design: dose 5 mg/kg, route intraperitoneal; details: in vivo, 2880 h
Method in brief: (§2)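 Livers removed at 120 days postinfection, fixed in 10% buffered formalin, paraffin-embedded, 4–5 μm sections stained with H&E and Masson's trichrome. Blinded scoring of at least 30 fields per slide, 0 (none) to 5 (severe).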

Trypanosoma cruzi [3] = experiment: Trypanosomicidal activity against Trypanosoma cruzi SN3 anexic amastigote after 48 hrs by hemocytometric analysis; type: functional, organism-based; details: SN3, 48 h
Method in brief: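 Axenic amastigotes obtained from epimastigotes after 3 days in supplemented M199 (10% FCS, pH 5.4, 37 °C).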

Trypanosoma cruzi [4] = experiment: Inhibition of Trypanosoma cruzi epimastigotes Fe-SOD at 25 ug/ml by NBT reduction assay; method in brief: as §1
[5] = Selectivity index, ratio of IC50 for Vero cells to IC50 for Trypanosoma cruzi intracellular amastigote infected in Vero cells; type: toxicity, cell-based; details: monkey; read-out: Ratio IC50
Trypanosoma cruzi [6] = experiment: Trypanosomicidal activity against Trypanosoma cruzi infected in Vero cells assessed as reduction in amastigotes per infected Vero cells after 6 days by Giemsa staining method; type: functional; design: scale not given: the % may be the effect or the level left
Trypanosoma cruzi [7] = experiment: Trypanosomicidal activity against Trypanosoma cruzi epimastigotes assessed as inhibition of acetate metabolite excretion after 96 hrs by NMR analysis; type: functional
Method in brief: (§3)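 Epimastigotes (5 × 10^5 cells/mL) exposed to IC25 of compound for 96 h at 28 °C; supernatant after centrifugation analysed by 1H NMR with DSS reference, compared against untreated cultures.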

Trypanosoma cruzi [8] = experiment: Trypanosomicidal activity against Trypanosoma cruzi SN3 epimastigote after 72 hrs by hemocytometric analysis; type: functional, organism-based; details: SN3, 72 h
Method in brief: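 Exponential-phase SN3 epimastigotes (Grace's medium, 10% FBS, 28 °C) seeded at 5 × 10^4 parasites/well with compounds dissolved in MTL at 1, 10, 25, 50, 100 μM.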

Trypanosoma cruzi [9] = experiment: Trypanosomicidal activity against Trypanosoma cruzi infected in Vero cells assessed as reduction in rate of infection after 10 days by Giemsa staining method; type: functional; design: scale not given: the % may be the effect or the level left
Method in brief: (§4)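 Vero cells infected with metacyclic forms (10:1); compounds at IC25 added at infection for 12 h at 37 °C, then washed out and cultures grown 10 days with medium renewed every 48 h. Infected cells and amastigotes per cell counted in >100 host cells on Giemsa-stained slides; trypomastigotes in medium counted; mean of four determinations.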

Trypanosoma cruzi [10] = experiment: Antitrypanosomal activity against Trypanosoma cruzi infected in BALB/c mouse assessed as reduction in trypomastigotes at 1 mg/kg, ip dosed for 5 days measured on day 14 post infection; type: functional, organism-based; design: dose 1 mg/kg
Method in brief: (§5)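 Female BALB/c mice infected with trypomastigotes, dosed ip at 1 mg/kg/day on days 5–10 postinfection; vehicle controls. Mandibular vein blood (5 μL) diluted in citrate/lysis buffer pH 7.2; parasites counted under immersion objective every 2 days from day 5 to 30, as parasites/mL.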

[11] = Inhibition of Trypanosoma cruzi epimastigotes Fe-SOD by NBT reduction assay; method in brief: as §1
Trypanosoma cruzi [12] = experiment: Trypanosomicidal activity against Trypanosoma cruzi epimastigotes assessed as inhibition of succinate metabolite excretion after 96 hrs by NMR analysis; type: functional; method in brief: as §3
Trypanosoma cruzi [13] = experiment: Trypanosomicidal activity against Trypanosoma cruzi epimastigotes assessed as very electron dense protozoan cells by TEM analysis; type: functional, organism-based
Mus musculus [14] = experiment: Toxicity in BALB/c mouse liver infected with Trypanosoma cruzi assessed as blood vessels with thickened walls at 5 mg/kg, ip after 120 days postinfection by Histopathological analysis; type: organism-based, Blood vessel; design: dose 5 mg/kg, route intraperitoneal; details: in vivo, 2880 h; method in brief: as §2
Mus musculus [15] = experiment: Toxicity in BALB/c mouse liver infected with Trypanosoma cruzi assessed as delocalized hepatic destruction at 5 mg/kg, ip after 120 days postinfection by Histopathological analysis; type: organism-based; design: dose 5 mg/kg, route intraperitoneal; details: in vivo, 2880 h; method in brief: as §2
[16] = Selectivity index, ratio of IC50 for Vero cells to IC50 for Trypanosoma cruzi anexic amastigote; type: toxicity, cell-based; details: monkey, Vero cells versus Trypanosoma cruzi axenic amastigotes; read-out: Ratio IC50
Mus musculus [17] = experiment: Toxicity in BALB/c mouse liver infected with Trypanosoma cruzi assessed as lymphocytic infiltrations in portal tracts at 5 mg/kg, ip after 120 days postinfection Histopathological analysis; type: organism-based; design: dose 5 mg/kg, route intraperitoneal; details: in vivo, 2880 h; method in brief: as §2
Trypanosoma cruzi [18] = experiment: Trypanosomicidal activity against Trypanosoma cruzi epimastigotes assessed as intense vacuolization of protozoan cells by TEM analysis; type: functional, organism-based
Trypanosoma cruzi [19] = experiment: Trypanosomicidal activity against Trypanosoma cruzi epimastigotes assessed as distorted shape of protozoan cells by TEM analysis; type: functional, organism-based
Trypanosoma cruzi [20] = experiment: Trypanosomicidal activity against Trypanosoma cruzi infected in Vero cells assessed as reduction in trypomastigotes in culture medium after 10 days by Giemsa staining method; type: functional; design: scale not given: the % may be the effect or the level left; method in brief: as §4
[21] = target: Superoxide dismutase [Cu-Zn], SOD1 (Homo sapiens) (UniProt P00441); experiment: Activity of human erythrocyte Cu-Zn SOD by NBT reduction assay
Sequence of Superoxide dismutase [Cu-Zn], SOD1 (Homo sapiens) (P00441 whole entry, looked up): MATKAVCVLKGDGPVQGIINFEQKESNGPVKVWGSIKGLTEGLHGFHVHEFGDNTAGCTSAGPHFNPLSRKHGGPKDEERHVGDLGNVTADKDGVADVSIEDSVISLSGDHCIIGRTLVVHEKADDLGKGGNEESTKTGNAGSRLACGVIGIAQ

Trypanosoma cruzi [22] = experiment: Trypanosomicidal activity against Trypanosoma cruzi SN3 amastigote infected in Vero cells after 72 hrs by Giemsa staining method; type: functional, organism-based
Method in brief: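 Vero cells seeded at 1 × 10^4/well on coverslips, grown 2 days, infected with metacyclic forms (10:1) for 24 h, washed, then treated at 1–100 μM for 72 h in RPMI/10% FBS. Amastigote reduction scored on methanol-fixed Giemsa-stained slides; four determinations; IC50.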

Mus musculus [23] = experiment: Toxicity in BALB/c mouse liver infected with Trypanosoma cruzi assessed as granulomas with limphocitic infiltration at 5 mg/kg, ip after 120 days postinfection by Histopathological analysis; type: organism-based; design: dose 5 mg/kg, route intraperitoneal; details: in vivo, 2880 h; method in brief: as §2
Mus musculus [24] = experiment: Toxicity in BALB/c mouse liver infected with Trypanosoma cruzi assessed as hepatic destruction in portal tracts at 5 mg/kg, ip after 120 days postinfection by Histopathological analysis; type: organism-based; design: dose 5 mg/kg, route intraperitoneal; details: in vivo, 2880 h; method in brief: as §2
Trypanosoma cruzi [25] = experiment: Antitrypanosomal activity against Trypanosoma cruzi infected in BALB/c mouse assessed as reduction in parasitemia at 1 mg/kg, ip dosed for 5 days measured on day 30 post infection; type: functional; design: scale not given: the % may be the effect or the level left; details: route intraperitoneal; method in brief: as §5
[26] = Selectivity index, ratio of IC50 for Vero cells to IC50 for Trypanosoma cruzi epimastigote; type: toxicity, cell-based; details: monkey, Vero cells versus Trypanosoma cruzi epimastigotes; read-out: Ratio IC50
Mus musculus [27] = experiment: Toxicity in BALB/c mouse liver infected with Trypanosoma cruzi assessed as intestinal hemorrhage at 5 mg/kg, ip after 120 days postinfection by Histopathological analysis; type: organism-based; design: dose 5 mg/kg, route intraperitoneal; details: in vivo, 2880 h; method in brief: as §2
[28] = Selectivity ratio of IC50 for Trypanosoma cruzi epimastigotes Fe-SOD to IC50 for human erythrocyte Cu-Zn SOD
Trypanosoma cruzi [29] = experiment: Trypanosomicidal activity against Trypanosoma cruzi epimastigotes assessed as inhibition of L-lactate metabolite excretion after 96 hrs by NMR analysis; type: functional; method in brief: as §3
Trypanosoma cruzi [30] = experiment: Trypanosomicidal activity against Trypanosoma cruzi epimastigotes assessed as altered nucleus by TEM analysis; type: functional, organism-based
Trypanosoma cruzi [31] = experiment: Antitrypanosomal activity against Trypanosoma cruzi infected in BALB/c mouse assessed as reduction in anti-organism antibody at 1 mg/kg, ip dosed for 5 days measured on day 40 to 120 post infection; type: functional, organism-based; design: dose 1 mg/kg
Method in brief: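 Infected female BALB/c mice given 1 mg/kg/day ip for 5 days. Serum (1:50 in PBS) on days 40 and 120 tested by ELISA against excreted epimastigote Fe-SOD antigen; absorbance 490 nm, cutoff = negative-control mean + 3 SD; change is day-120 minus day-40 absorbance.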

Trypanosoma cruzi [32] = experiment: Inhibition of Trypanosoma cruzi epimastigotes Fe-SOD at 10 ug/ml by NBT reduction assay; method in brief: as §1
Trypanosoma cruzi [33] = experiment: Trypanosomicidal activity against Trypanosoma cruzi epimastigotes assessed as reservosomes in cytoplasm by TEM analysis; type: functional, organism-based
Trypanosoma cruzi [34] = experiment: Antitrypanosomal activity against Trypanosoma cruzi infected in BALB/c mouse assessed as survival rate at 1 mg/kg, ip dosed for 5 days; type: functional; details: 120 h, route intraperitoneal
Method in brief: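 Female BALB/c mice were infected with trypomastigotes of T. cruzi SN3 strain (Colombian R. prolixus isolate). Dosing was ip at 1 mg/kg/day for 5 consecutive days, on days 5–10 postinfection. Controls were infected mice given vehicle only, plus uninfected groups. Mortality was followed over the acute phase (first 30 days) and the chronic phase (days 40–120 postinfection).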

Structure (SMILES)	inhibition (Trypanosoma cruzi [1])	Activity [21]	IC50 (Vero)	Activity (Mus musculus [2])	IC50 (Trypanosoma cruzi [3])	selectivity ratio [5]	Activity (Trypanosoma cruzi [6])	inhibition (INH) (Trypanosoma cruzi [7])	IC50 (Trypanosoma cruzi [8])	Activity (Trypanosoma cruzi [9])	IC50 [11]	Activity (Mus musculus [14])	Activity (Mus musculus [15])	selectivity ratio [16]	Activity (Mus musculus [17])	Activity (Trypanosoma cruzi [20])	IC50 (Trypanosoma cruzi [22])	Activity (Mus musculus [23])	Activity (Mus musculus [24])	Activity (Trypanosoma cruzi [25])	further results
Cl.c1ccc(Cn2nc3cc2CNCCNCCNCc2cc(n(Cc4ccccc4)n2)CNCCNCCNC3)cc1	98%	23.4 U/mg	195 µM	Non-toxic	10 µM	14.2	26%	23%	16.5 µM	>50%	28.7 µM	Toxic	Non-toxic	19.5	Toxic	34%	13.8 µM	Toxic	Non-toxic	16%	inhibition (Trypanosoma cruzi [4]): 70%; Activity (Trypanosoma cruzi [10]): Active; inhibition (INH) (Trypanosoma cruzi [12]): 19%; Activity (Trypanosoma cruzi [13]): Active; Activity (Trypanosoma cruzi [18]): Active; Activity (Trypanosoma cruzi [19]): Active; selectivity ratio [26]: 11.8; Activity (Mus musculus [27]): Toxic
CCCCCCCCN1CCNCc2cc([nH]n2)CNCCN(CCCCCCCC)CCNCc2cc(n[nH]2)CNCC1	65%	23.4 U/mg	21.5 µM		20.8 µM	1.1			46.4 µM		44.6 µM			1			18.4 µM				selectivity ratio [26]: 0.5
O=C(Cn1ccnc1[N+](=O)[O-])NCc1ccccc1 [BENZNIDAZOLE]				Toxic	18.9 µM		13%	-6%		23%		Non-toxic	Toxic		Non-toxic	46%	23.3 µM	Toxic	Toxic	26%	survival at 1 mg/kg (Trypanosoma cruzi [34]): 80%; Activity (Trypanosoma cruzi [31]): Active; Activity (Mus musculus [27]): Toxic

Second part, led by results:

inhibition (Trypanosoma cruzi [1])	Activity [21]	Structure (SMILES)	IC50 (Vero)	Activity (Mus musculus [2])	IC50 (Trypanosoma cruzi [3])	selectivity ratio [5]	Activity (Trypanosoma cruzi [6])	inhibition (INH) (Trypanosoma cruzi [7])	IC50 (Trypanosoma cruzi [8])	Activity (Trypanosoma cruzi [9])	IC50 [11]	Activity (Mus musculus [14])	Activity (Mus musculus [15])	selectivity ratio [16]	Activity (Mus musculus [17])	Activity (Trypanosoma cruzi [20])	IC50 (Trypanosoma cruzi [22])	Activity (Mus musculus [23])	Activity (Mus musculus [24])	Activity (Trypanosoma cruzi [25])	further results
98%	23.4 U/mg	Cl.Cn1nc2cc1CNCCNCCNCc1cc(n(C)n1)CNCCNCCNC2	178 µM	Non-toxic	8.8 µM	27.5	42%	15%	1.3 µM	80%	4.2 µM	Toxic	Non-toxic	20.3	Non-toxic	64%	6.5 µM	Non-toxic	Non-toxic	39%	Ratio IC50 [28]: 23; inhibition (INH) (Trypanosoma cruzi [29]): 58%; Activity (Trypanosoma cruzi [30]): Active; inhibition (Trypanosoma cruzi [4]): 70%; Activity (Trypanosoma cruzi [10]): Active; inhibition (INH) (Trypanosoma cruzi [12]): 70%; Activity (Trypanosoma cruzi [31]): Active; inhibition (Trypanosoma cruzi [32]): 75%; Activity (Trypanosoma cruzi [33]): Active; Activity (Trypanosoma cruzi [18]): Active; selectivity ratio [26]: 137; Activity (Mus musculus [27]): Non-toxic
98%	23.4 U/mg	Cl.c1c2n[nH]c1CNCCN1CCNCc3cc(n[nH]3)CNCCN(CCNC2)CCNCc2cc([nH]n2)CNCC1	149 µM	Non-toxic	7.2 µM	24	50%	22%	1.3 µM	74%	30.8 µM	Non-toxic	Non-toxic	20.7	Non-toxic	70%	6.2 µM	Non-toxic	Toxic	53%	inhibition (Trypanosoma cruzi [4]): 70%; Activity (Trypanosoma cruzi [10]): Active; inhibition (INH) (Trypanosoma cruzi [12]): 7%; Activity (Trypanosoma cruzi [31]): Active; Activity (Trypanosoma cruzi [13]): Active; Activity (Trypanosoma cruzi [18]): Active; Activity (Trypanosoma cruzi [19]): Active; selectivity ratio [26]: 115; Activity (Mus musculus [27]): Non-toxic

Reference: ChEMBL document CHEMBL2069181, “In vitro and in vivo trypanosomicidal activity of pyrazole-containing macrocyclic and macrobicyclic polyamines: their action on acute and chronic phases of Chagas disease” (J Med Chem, 2012)
